Source: PubChem
Hits are enriched below; roughly 1.3% of the tested compounds scored in any of these assays.
RAD54 branch: inhibitors of human RAD54 branch migration; AID 602329; Q92698; inhibition, % at 10.4 µM; RAD54 Holliday junction branch migration, FAM/BHQ fluorescence; 360,000 tested, 0.14% active;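 active = mean normalized replicate activity at least 40 and at least half of replicates scoring 40 or more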;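 also: inhibitors cause a drop in the FAM fluorescence signal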
Target sequence (Q92698 whole entry, looked up): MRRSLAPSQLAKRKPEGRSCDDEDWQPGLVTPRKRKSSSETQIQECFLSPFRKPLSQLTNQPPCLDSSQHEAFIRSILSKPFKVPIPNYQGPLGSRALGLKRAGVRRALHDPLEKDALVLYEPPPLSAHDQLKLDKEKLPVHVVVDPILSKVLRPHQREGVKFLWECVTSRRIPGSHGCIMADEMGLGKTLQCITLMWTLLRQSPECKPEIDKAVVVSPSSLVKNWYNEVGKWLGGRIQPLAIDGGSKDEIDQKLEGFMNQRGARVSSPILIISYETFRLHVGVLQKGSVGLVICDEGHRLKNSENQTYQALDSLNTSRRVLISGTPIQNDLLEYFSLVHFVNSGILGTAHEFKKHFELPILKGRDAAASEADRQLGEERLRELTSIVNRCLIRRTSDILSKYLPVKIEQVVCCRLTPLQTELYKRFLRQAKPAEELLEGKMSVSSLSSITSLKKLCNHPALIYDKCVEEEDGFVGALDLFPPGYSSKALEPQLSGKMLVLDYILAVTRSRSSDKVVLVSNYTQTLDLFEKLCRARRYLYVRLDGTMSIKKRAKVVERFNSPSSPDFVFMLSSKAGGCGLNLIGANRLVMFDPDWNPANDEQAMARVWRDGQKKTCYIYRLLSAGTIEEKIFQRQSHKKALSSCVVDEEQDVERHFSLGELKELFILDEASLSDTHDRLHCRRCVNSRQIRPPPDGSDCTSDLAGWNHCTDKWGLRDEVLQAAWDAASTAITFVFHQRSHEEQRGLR
FN deposit inh: fibronectin deposition inhibition. AH1F fibroblasts, Alexa488-fibronectin deposition fluorescence, overnight. inhibition, % at 12.6 µM. 350,000 tested, 0.086% active;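 active = mean inhibition across replicates of 30% or more, regardless of how many single replicates reach that level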
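Assay system: AH1F fibroblasts assembling fluorescent fibronectin matrix; Amount: 10000 AH1F cells per well; Buffer or medium: DMEM, 2% serum; Probe or stimulus: Alexa488-fibronectin, 24 nM final in well; Doses: single compound dose, delivered by pin transfer; Incubation: 1 h adhesion, overnight exposure; Measured by: fluorescence 485/525 nm; Read-out: fibronectin deposition inhibition.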
PAX8 inh HTS: lowers PAX8-driven luciferase in RMG-I cells. inhibition, % at 12.6 µM. 360,000 tested, 1.2% active. RMG-I TPO-luciferase reporter, SteadyGlo, 24 h. AID 652154;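 active = mean replicate inhibition at least 60% with every replicate also reaching 60%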;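 also: luciferase light reporting Pax8 driven TPO promoter activity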
RAD52 inh: RAD52 (human) annealing inhibition; P43351; recombinant RAD52 DNA annealing, FRET fluorescence; inhibition, % at 18.7 µM; 360,000 tested, 0.46% active;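 active = every replicate showing at least 50% inhibition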
Large screens that a line does not name were inactive; ! = not confirmed by another sample.

NC(N)=N/N=C(\N=Nc1ccccc1)c1cccc2cccnc12	none (no result: RAD54 branch)
C[C@H](O)C#Cc1cnc2c(c1)C(=O)N([C@@H](C)CO)C[C@@H](C)[C@H](CN(C)Cc1ccc(-c3ccccc3)cc1)O2	PAX8 inh HTS 72
CCCCOc1ccc(NC(=O)C(=O)NCCCn2ccnc2)cc1	PAX8 inh HTS 85 (no result: RAD54 branch, FN deposit inh)
Cc1ccc(S(=O)(=O)Nc2ccc3c(c2)C(=O)N([C@H](C)CO)C[C@H](C)[C@@H](CN(C)Cc2ccc(C(F)(F)F)cc2)OCCCC[C@H](C)O3)cc1	PAX8 inh HTS 97
C[C@H](CO)N1C[C@H](C)[C@H](CN(C)Cc2ccc(Cl)c(Cl)c2)Oc2ccc(NC(=O)CCCCCC(=O)Nc3ccccc3N)cc2CC1=O	PAX8 inh HTS 68 (no result: FN deposit inh)
CN(C)C(=O)C[C@@H]1CC[C@@H]2[C@H](COC[C@H](O)CN2C(=O)c2ccncc2)O1	RAD52 inh 69.8
O=C(c1ccc(Cl)cc1)N1CCCCC(Sc2nnc(-c3ccc4c(c3)OCO4)o2)C1=O (centres undefined)	PAX8 inh HTS 70 (no result: RAD52 inh)
COC1(OC)C=CC(=O)C=C1NC(=O)c1ccccc1OC(C)=O	PAX8 inh HTS 69
C[C@@H]1CN([C@@H](C)CO)C(=O)Cc2cc(NC(=O)Cc3ccccc3)ccc2O[C@H]1CN(C)Cc1ccc(C(F)(F)F)cc1	PAX8 inh HTS 70
CC(C)(C)OC(=O)NCc1ccc(CNC(=O)c2[nH]cnc2C(=O)N[C@@H](Cc2ccccc2)C(=O)OC(C)(C)C)cc1	PAX8 inh HTS 76
COc1cccc(C(NC(C)=O)c2ccc3cccnc3c2O)c1 (centres undefined)	PAX8 inh HTS 69.0
c1ncc(-c2ccc(C3[C@@H]4CN(Cc5ccc6c(c5)OCO6)C[C@H]3N4)cc2)cn1 (some centres undefined)	RAD52 inh 51.2 (no result: RAD54 branch)
C#CCN(C[C@@H]1[C@@H](OC(=O)NCc2ccco2)[C@@H](OC(=O)NCc2ccco2)Cn2c(=O)ccc(=O)n21)S(=O)(=O)c1ccc(C)cc1	PAX8 inh HTS 73
COc1cc(NC(=O)N2CCNC2=O)cc(C(=O)Nc2cccc(C(F)(F)F)c2)c1	PAX8 inh HTS 63
NC(=O)CSc1ncnc2c1oc1ccccc12	none
Cc1ccc(S(=O)(=O)Nc2ccc3c(c2)C(=O)N([C@@H](C)CO)C[C@@H](C)[C@@H](CN(C)Cc2ccc(C(=O)O)cc2)OCCCC[C@@H](C)O3)cc1	none
O=C(Nc1ccc2c(c1)[C@@H]1C[C@@H](CC(=O)N3CCc4ccccc4C3)O[C@@H](CO)[C@@H]1O2)Nc1ccccc1F	PAX8 inh HTS 64
CCCN1C[C@@H](C)[C@H](OC)CN(C)C(=O)c2ccc(NC(=O)CC)cc2OC[C@@H]1C	none (no result: RAD54 branch, PAX8 inh HTS, RAD52 inh)
CCC[C@@H](CN[C@@H](CNC)C(C)C)NCCCCc1ccccc1	none
COC(=O)C1=C(C)N=C2SCCC(=O)N2C1c1cc(Br)ccc1OC (centres undefined)	none (no result: FN deposit inh, PAX8 inh HTS, RAD52 inh)
CCCC(=O)NC(c1ccc(OC)cc1)c1ccc2cccnc2c1O (centres undefined)	PAX8 inh HTS 77.0 (no result: RAD54 branch)
O=C(N/N=C/c1cccs1)c1cccc(S(=O)(=O)Nc2ccc(Cl)cc2)c1	none (no result: RAD54 branch)
COc1ccc(NC(=O)c2cccc3c(-c4ccc(OC)cc4C)coc23)cc1	none (no result: PAX8 inh HTS)
